Bioassay records deposited in PubChem BioAssay by several laboratories.
JMJD2C inh: human JMJD2C demethylase inhibition | Q9H3R0 | inhibition, % at 2.35 µM | GST-JMJD2C(1-420) H3K9me3 demethylation, DELFIA europium | AID 2099 | 330,000 compounds, 0.069% hits;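 active = more than half of a compound's replicate wells show inhibition beyond 50%, single wells judged on their own value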;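 note: signal counts dimethyl H3K9 product captured on neutravidin plate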
NR2E3 ag-1: activates human NR2E3 receptor; Q9Y5X4; CHO-S Gal4-NCOR/VP16-NR2E3 two-hybrid, luciferase; inhibition of corepressor binding, % at 3.98 µM; 360,000 compounds, 0.35% hits; AID 602229;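 active = inhibition above the mean of all tested compounds plus 3 SD, cut at about 70% in these data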;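 note: higher means lower luciferase signal from less NR2E3 corepressor binding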
Target sequence (Q9Y5X4 whole entry, looked up, the tested form may be a part): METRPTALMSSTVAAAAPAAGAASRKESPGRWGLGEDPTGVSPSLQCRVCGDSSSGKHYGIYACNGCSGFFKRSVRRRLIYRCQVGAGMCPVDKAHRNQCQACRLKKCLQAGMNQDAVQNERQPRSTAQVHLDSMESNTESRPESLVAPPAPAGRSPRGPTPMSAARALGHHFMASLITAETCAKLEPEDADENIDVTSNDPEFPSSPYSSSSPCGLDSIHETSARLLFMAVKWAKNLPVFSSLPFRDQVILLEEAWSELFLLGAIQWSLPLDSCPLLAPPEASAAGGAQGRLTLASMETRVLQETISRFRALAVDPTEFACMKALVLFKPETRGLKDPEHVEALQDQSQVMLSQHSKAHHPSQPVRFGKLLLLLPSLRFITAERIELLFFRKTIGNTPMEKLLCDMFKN
DAX1 inh-1: inhibitors of DAX1 repression of SF-1 activated StAR promoter; HEK293T StAR-luciferase reporter, SF-1/DAX-1 repression relief; inhibition, % at 6.8 µM; 370,000 compounds, 1.1% hits;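 active = inhibition above the mean over all tested compounds plus 3 SD, cut at about 3.6% in these data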;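 note: higher inhibition means more luminescence from relief of DAX-1 repression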
SMARCA2 activ: activators of SMARCA2 function. MG213 cells, MMTV-luciferase reporter, dexamethasone, overnight. activation, % at 9.1 µM. 370,000 compounds, 1% hits; in the data active = activation above about 7.8%
NR2E3 ag-2: activates human photoreceptor nuclear receptor NR2E3; inhibition of corepressor binding, % at 4.78 µM; Q9Y5X4; 320,000 compounds, 0.12% hits; GST-NR2E3/biotin-RetCOR TR-FRET, 1536-well;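 active = percent inhibition above the cutoff of mean plus 3 SD of all tested compounds, set per screening campaign, cut at about 20% in these data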
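Format: 1536-well format; test system: GST-NR2E3 and biotin-RetCOR proteins; read-out basis: percent inhibition of TR-FRET ratio; timing: 5 h incubation at 4 °C; detection: time-resolved FRET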
DAX1 inh-2: inhibitors of human orphan nuclear receptor DAX1 (NR0B1). HEK293 Gal4-DAX1 luciferase reporter, luminescence. inhibition, % at 6.75 µM. 340,000 compounds, 0.99% hits;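 active = inhibition above the mean over all tested compounds plus 3 SD, cut at about 4.2% in these data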;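 note: inhibition shows as a rise in luminescence from relieved DAX1 repression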
Target sequence (P51843 207-470 limits assumed): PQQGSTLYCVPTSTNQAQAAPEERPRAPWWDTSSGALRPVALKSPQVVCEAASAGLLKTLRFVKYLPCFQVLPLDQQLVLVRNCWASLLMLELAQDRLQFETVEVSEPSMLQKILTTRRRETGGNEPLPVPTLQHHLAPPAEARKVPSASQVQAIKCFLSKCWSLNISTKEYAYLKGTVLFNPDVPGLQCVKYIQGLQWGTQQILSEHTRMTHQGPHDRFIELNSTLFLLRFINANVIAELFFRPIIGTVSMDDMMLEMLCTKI
SMARCA2 act conf: SMARCA2 activation, confirmation screen; MG213 cells, MMTV-luciferase with dexamethasone, luminescence, overnight; MG213 cells expressing E1A, Rb sequestered; DMSO wells 0%, reference activator 100%; 3,500 compounds, 30% hits; activation, % at 9.1 µM; shares compounds with SMARCA2 activ;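 active = activation above its plate's cutoff, the mean activation of tested wells plus 3 SD, cut at about 7.9% in these data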
GAL4-VP16 Luc: GAL4-VP16 reporter activation counter-screen; 3,500 compounds, 41% hits; shares compounds with SMARCA2 activ; AID 686939; activation, % at 9.1 µM; HEK293 GAL4-VP16 pG5luc reporter, luciferase luminescence; scaled: DMSO wells 0%, SAHA wells 100%;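 active = activation above the solvent-only control well mean plus 3 SD, averaged across control plates, cut at about 5.2% in these data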
A number is an active result; . = inactive; / = no result shown. Hits are enriched below; roughly 3.2% of the tested compounds scored in any of these assays.

SMILES	JMJD2C inh	NR2E3 ag-1	DAX1 inh-1	SMARCA2 activ	NR2E3 ag-2	DAX1 inh-2	SMARCA2 act conf	GAL4-VP16 Luc
Cc1cccc(Nc2nnc(SCC(=O)c3c(N)n(C4CC4)c(=O)[nH]c3=O)s2)c1	.	.	.	.	.	.	/	/
COc1cc(/C=N/NC(=O)c2cc(-c3c(C)nn(-c4ccccc4)c3C)n[nH]2)ccc1O	.	.	.	12	.	.	16	12
O=C(CN(CCc1ccccc1)S(=O)(=O)c1ccccc1)N1CCOCC1	/	/	.	.	/	/	/	/
O=C(N/N=C/C=N/NC(=O)c1ccco1)c1ccco1	.	.	.	.	.	.	/	/
O=C1C(=O)N(Cc2ccccc2)C(=O)N1CCN1C(=O)c2ccccc2C1=O	.	.	.	.	.	.	/	/
COC(=O)[C@]12C[C@H](CC(=O)N3CCN(C(=O)c4ccco4)CC3)C(=O)N(Cc3ccco3)C1=C[C@H](COCc1ccccc1)O[C@@H]2C	/	/	.	.	/	/	/	/
O=C(Nc1ccccc1)Nc1c(-c2ccc(F)cc2)nc2ncccn12	/	/	.	.	/	/	/	/
COC(=O)Nc1nc2ccc(SC(C)C)cc2[nH]1	/	.	.	.	.	.	/	/
Cc1cc(C)nc(N2CCC(C(=O)N(C)CCc3ccccn3)CC2)n1	/	/	.	.	/	/	/	/
CC(=O)c1c(C)[nH]c(C(=O)Nc2ccc(Cl)cc2)c1C	.	.	.	.	.	.	/	/
O=C(c1ccccc1)n1ccc2ccc(-c3ccc4ccn(C(=O)c5ccccc5)c4c3)cc21	/	/	.	.	/	/	/	/
CCCCCCCCN1CCS(=O)(=O)N(Cc2ccc(F)cc2)C(C(=O)OC)C1 (stereo not drawn)	/	/	.	.	/	/	/	/
O=C(Cn1ncc(Cl)c(Cl)c1=O)c1ccc(Cl)cc1	.	.	.	20.0	.	.	.	.
C=CCc1cc(Cl)ccc1OCCOCCNCCOC	.	.	.	.	.	.	/	/
Cc1ccc2nc(-c3ccccc3)cn2c1	.	.	.	.	.	.	/	/
O=C(COc1ccccc1CNCc1ccccc1)Nc1ccccc1	.	.	.	9.9	.	.	.	.
C#CCNC(=O)C[C@H]1C[C@@]2(C(=O)OC)C(=C[C@H](C3CCCC3)O[C@@H]2C)N(Cc2ccco2)C1=O	/	/	.	.	/	/	/	/
COC(=O)c1ccc2c(c1)C(C)(C)C(/C=C/c1ccc(O)cc1)=[N+]2C	.	.	.	14	.	.	.	.
COC(=O)[C@]12C[C@H](CC(=O)N3CCN(C(=O)c4ccco4)CC3)C(=O)N(CCc3ccc(OC)c(OC)c3)C1=C[C@H](C1CCCC1)O[C@@H]2C	/	/	.	.	/	/	/	/
O=C(Cn1ncc(Cl)c(Cl)c1=O)NCC1CCCCC1	.	.	.	13.5	.	.	.	.
CCOc1ccc(NC(=O)C2Cc3ccccc3CN2S(=O)(=O)CC)cc1 (stereo not drawn)	.	.	.	10.3	.	.	.	.
COc1ccc(OCC(=O)NC(=S)Nc2ccccc2F)cc1	.	/	.	9.8	.	.	.	.
CCOC(=O)c1cccc(NC(=O)c2cncc(Br)c2)c1	.	.	.	9.0	.	.	.	.
COc1ccccc1Nc1nc(-c2cccs2)cs1	.	.	.	8.4	.	.	.	7.4
CC1CCC/C(=N\NC(=S)NCc2ccccc2)C1 (stereo not drawn)	.	.	.	.	.	.	/	/
SMILES	JMJD2C inh	NR2E3 ag-1	DAX1 inh-1	SMARCA2 activ	NR2E3 ag-2	DAX1 inh-2	SMARCA2 act conf	GAL4-VP16 Luc
Cc1ccccc1-c1nc2ccccc2[nH]1	.	.	.	.	.	.	/	/
O=C(CSc1ncn[nH]1)c1ccc2c(c1)OCO2	.	.	.	8.6	.	.	.	.
CN(CC(=O)Nc1ccc(F)c(F)c1F)C(=O)c1ccc2c(c1)S(=O)(=O)N=C1CCCCCN12	.	.	.	.	.	.	/	/
Oc1ccc(Cl)cc1CNc1ccc(Br)cn1	.	.	.	9.9	.	.	11	10
Cc1ccc(-n2ncc3c2ncn2c(C)nnc32)cc1C	.	.	.	9.0	.	.	.	10
COc1ccccc1Oc1ccccc1[N+](=O)[O-]	.	.	.	10.0	.	.	.	.
Cc1ccc(C2CCC3(CCC(=O)N3CCOC(=O)Nc3cccc(C#N)c3)CC2)cc1 (stereo not drawn)	/	/	.	.	/	/	/	/
Cc1ccc(-c2nc3ccc(Cl)cn3c2Cc2ccccc2C(F)(F)F)cc1	/	.	.	.	/	/	/	/
CC(=O)Nc1cccc(NC(=O)CSc2ncc(C(=O)Nc3ccccc3)c(=O)n2C)c1	.	.	.	12	.	.	28	.
N=c1oc2cc(O)ccc2cc1C(=O)Nc1ccc(F)cc1	.	.	.	10.6	.	.	.	6.7
Cc1cccc(-c2cccc3c4c([nH]c23)[C@@H]2C[C@H](N(C)C(=O)c3ccco3)[C@H]([C@H](C)O)C(=O)N2CC4)c1	/	/	.	.	/	/	/	/
COc1ccc(C(=O)c2sc(Nc3ccc(NC(C)=O)cc3)nc2C)cc1	.	.	.	.	.	.	/	/
Fc1cccc(CSc2ccc(-c3ccco3)nn2)c1	.	.	.	15	.	.	13	5.5
CC(=O)c1cccc(NC(=O)c2c(C)nn(-c3ccccc3)c2Cl)c1	.	.	.	.	.	.	/	/
CCOC(=O)N/C(N)=N/c1nc2ccccc2s1	.	.	4.2	9.9	.	.	8.4	13.5
OC(c1ccc2c(c1)OCO2)c1ncc(-c2cccc(C(F)(F)F)c2)[nH]1 (stereo not drawn)	/	.	.	.	/	/	/	/
NC(=S)N/N=C/c1cn(-c2ccccc2)nc1-c1cccnc1	.	.	.	8.2	.	.	.	.
CN1Cc2nnn(Cc3ccccc3)c2-c2cc(N3CCCCC3)ccc2S1(=O)=O	/	/	.	.	/	/	/	/
O=C(Nc1ccccc1)c1ccc(Br)c(S(=O)(=O)Nc2cccnc2)c1	.	.	.	.	.	.	/	/
Nc1ccc(O)c(-c2nc3ccccc3s2)c1	.	.	.	.	.	.	/	/
CCC(=O)N1C(Cc2ccccc2)COC1(C)C (stereo not drawn)	.	.	.	8.9	.	.	.	.
CCn1c(COc2ccccc2)nnc1SCC(=O)Nc1ccc(S(=O)(=O)Nc2cc(C)nc(C)n2)cc1	/	/	.	.	/	/	/	/
N#Cc1c2ccc([N+](=O)[O-])cc2[n+]([O-])n1-c1ccccc1	.	.	.	8.5	.	.	13	8.9
COc1ccc(CN2C/C(=C/C3=CCCCC3)N(C(=O)OCc3ccccc3)C2=N)c(OC)c1	/	/	.	.	/	/	/	/
CC(C)C(=O)Nc1sc2c(c1C#N)CCCCC2	.	.	.	12.2	.	.	.	.
C[C@H](O)[C@@H]1CN2CCc3c([nH]c4cccc(-c5ccccc5)c34)[C@@H]2C[C@@H]1N(C)C(=O)C1CCCCC1	/	/	.	9.7	/	/	.	.
